The results in this text go back to the EternaBench riboswitch data.

This series concerns MS2 coat protein. In words: apparent Kd, MS2 coat protein; higher = weaker binding; RNA-MaP array; FMN 200 µM where present. The method, boiled down:
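On Illumina sequencing-chip clusters, designs were transcribed by stalled E. coli RNA polymerase and titrated with SNAP-549-labelled MS2 coat protein (0.7 or 1.5 nM, doubling to 3 µM), without and then with constant ligand, in 100 mM Tris-HCl pH 7.5, 80 mM KCl, 4 mM MgCl2, BSA, DTT, yeast tRNA and Tween-20. Apparent Kd is the median of filtered per-cluster curve fits to green signal normalised to red-channel RNA signal and control-cluster median Fmax.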

Where [1] appears, read: designed as: OFF switch for flavin mononucleotide, no ligand.
Where [2] appears, read: ligand present: flavin mononucleotide, designed as: OFF switch for flavin mononucleotide.
Setting [3] is: designed as: ON switch for flavin mononucleotide, no ligand.
Where [4] appears, read: ligand present: flavin mononucleotide, designed as: ON switch for flavin mononucleotide.

Consider “GGUUGUCAAAGACAACCUUAACGAACAUGAGGAUCACCCAUGUAGGAUAUGCUACUCAAAGAGUAGCAGAAGGACAUGUGUCUU”, for which the apparent Kd (in general, a dissociation constant that holds for the conditions of the assay) was 30.8 nM under setting [1] and 156 nM under setting [2].

“ACUACGAUAGCGAUAUGAUCGAGAGAUCAUGUCGCUAUUUUUAGAAGGACAUGAGGAUCACCCAUGUAGGAUAUGGGACGUGGA”: the “apparent Kd” value reads like this: under setting [3], 70.4 nM; under setting [4], 27.1 nM.

As to “AAUAAACAUGAGGAUCACCCAUGUAAUAUAAAUGGAGGAUAUGCAAUUAUUAAUUAUUAAGUAGAAGGUCGAAUAA”, the “apparent Kd” value was 73.9 nM under setting [3] and 73.6 nM under setting [4].

Turning to “AAGGAUAGAGGAUAUACAUAGAUACAGAUUCAUGUAGAACUACAUGAGGAUCACCCAUGUAGAAGGCUAUCCUA”, the “apparent Kd” value by setting is: under setting [1], 32.9 nM; under setting [2], 239 nM.

In the case of “UAUGGUAAAGUCAGGAUAUACGUGCAGUUUUCUGGGUAGAAGGGACAUGAGGAUCACCCAUGUAUGGUAGUGUU”, the “apparent Kd” value reads like this: under setting [1], 118 nM; under setting [2], 142 nM.

Take “AAAGUCGGAAGAUAAUAAUGAAUACAUGAGGAUCACCCAUGUAAGGAUAUGCAGUGGAAUACACUGCAGAAGGUACAAACCGAC”: the “apparent Kd” value was 14.7 nM under setting [1] and 19.8 nM under setting [2].

On to “GGAAUAUUUACAGGAUAUGUUUUGUUAAGUCGAGCAGAAGGGUAGAUGUCUUACACGGUUUGUUACAUGAGGAUCACCCAUGUU”, for which the “apparent Kd” value reads like this: under setting [3], 114 nM; under setting [4], 35.1 nM.

For the sequence “GGAUGACAAAGUCAUCCCGCUUUGACAUGAGGAUCACCCAUGUAGGAUAUAUUAAUCAAAGAUUAAUAGAAGGACAUGUUUCUG”, the “apparent Kd” value is 72.4 nM under setting [1] and 174 nM under setting [2].

For the sequence “GUGCGGUAGGAGAAGGACGGAGGCUUCUUUACAUACAUGAGGAUCACCCAUGUAGGAUAUCCUACCUCACGCGGCCUCCUUCUG”, the “apparent Kd” value reads like this: under setting [1], 5.4 nM; under setting [2], 5.5 nM.

Consider “GCACUUCGGCAGAAGGGACUAAGGGUAUGGUAGUCAGGAUAUGCAGGGUGGGCGUUUCACAUGAGGAUCACCCAUGUAGGACCA”, for which the “apparent Kd” value by setting is: under setting [3], 21.1 nM; under setting [4], 7.78 nM.

“UUCAUCAAUGAAGGAUAUCUAUAUCCAACAUGAGGAUCACCCAUGUUGAGGAUCACCCAUGUAAAGGAGAAGGUUAAUAUAACU”: the “apparent Kd” value amounted to 35.9 nM under setting [3] and 31.4 nM under setting [4].

Consider “UUGUUACAUGAGGAUCACCCAUGUGAGGAUAUGAGUCAGUCACGGUGACGUGGCUGACUCAGAAGGCACUAUGG”, for which the “apparent Kd” value was 300 nM under setting [1] and 149 nM under setting [2].

As for “AGUAGAUCAGGAUAUACGUAAAUGGUAAUUAUGUAACUUAUACAUGAGGAUCACCCAUGUAGAAGGGAUCUACA”, the “apparent Kd” value was found to be 19.4 nM under setting [1] and 51.9 nM under setting [2].

Consider “UAUGUGUGAGGAUAUGGUAAAGAUAAGAUGAUGAAAGAACUCCAGAAGGCACAUGAGGAUCACCCAUGUAGAUA”, for which the “apparent Kd” value under setting [1] amounted to 22.8 nM and the “apparent Kd” value under setting [2] amounted to 45.6 nM.

Take “CGCACUGAUAGAGGAUAUGUUGUACAUGAGGAUCACCCAUGUGUUUUUGUAUCAAUAUUUGUGAAACAGAAGGCUAUUAGUGCG”: the “apparent Kd” value is 7.58 nM under setting [1] and 5.65 nM under setting [2].

In the case of “CGAUAACAUAGUUAUCCGUAACGUACAUGAGGAUCACCCAUGUAGGAUAUGUUACUAAACUAGUAACAGAAGGACAUGAGUAUU”, the “apparent Kd” value was determined as 54.9 nM under setting [1] and 315 nM under setting [2].

“GGAUAGGACAGAGGAUAUACGUGCUAGAGAUACUAGCAAAAUUUCCUAACAUGAGGAUCACCCAUGUAGAAGGCUGUCCUAUCG”: the “apparent Kd” value reads like this: under setting [1], 6.61 nM; under setting [2], 13.3 nM.

For the sequence “CGCUCAAUUACUUUGAAUAGAAUCAGAAGGCGUUACAUGAGGAUCACCCAUGUUAUGAUGUGUAACGAGGAUAUGAAUUGAGCG”, the “apparent Kd” value by setting is: under setting [1], 38.2 nM; under setting [2], 208 nM.

On to “AAUUUGUGAAAAUUACAUGAGGAUCACCCAUGUUAGGGAAUGCAGGAUAUGUGGUUUAUUAUUUUACAGAAGGGCAAUAAUUUU”, for which the “apparent Kd” value by setting is: under setting [3], 95.9 nM; under setting [4], 53.6 nM.

Turning to “CUGCGCUAGGAGAAGGGCUAGAGUGUGAUAUAUUUGCCCGCGAGCACAUGAGGAUCACCCAUGUAGCAGGAUAUCCAAGCCGGU”, the “apparent Kd” value is 6.86 nM under setting [1] and 16.5 nM under setting [2].
